Efflux pump inh = antifungal efflux pump inhibition, Nile Red retention | S. cerevisiae Candida pump triplex | inhibition, % at 10 µM | hit rate 0.44% among 330,000;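 active means plate passing quality check with inhibition over a set limit, or well fluorescence over plate mean plus 4 SD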;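 further: Nile Red retained in pooled yeast measured as flow cytometry median fluorescence; 0% = buffer negative control and 100% = Enniatin B positive control; higher means more Nile Red kept so more efflux inhibition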
MT1-MMP act inh = blocks activation of human MT1-MMP; P50281; HT1080 RFP-PRO-GFP cells, GFP/RFP ratio fluorescence, overnight; percent of plate control window, DMSO zero; GFP/RFP ratio change, % at 20 µM; hit rate 0.061% among 360,000; AID 651647;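 active means GFP/RFP ratio change of at least 30% with cell ATP level not reduced by more than half and red fluorescence within 50% of control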
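Compound: 20 µM single dose, 1% DMSO / System: HT1080 RFP-PRO-GFP cells / Controls: DMSO and RFP-L50D-GFP cell wells / Read-out basis: GFP/RFP fluorescence ratio / Schedule: overnight compound exposure at 37 °C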
sPLA2-III inh = Blocks human group III sPLA2 activity; Q9NZ20; QFRET BODIPY PC-A2 liposome hydrolysis, fluorescence; inhibition, % at 12.2 µM; hit rate 0.56% among 370,000;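 active means inhibition above mean plus 3 SD of compounds lying within the high and low control bounds, cut at about 19% in these data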;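 further: 0% = median of test compound wells and 100% = no enzyme DMSO wells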
Target sequence (Q9NZ20 whole entry, looked up): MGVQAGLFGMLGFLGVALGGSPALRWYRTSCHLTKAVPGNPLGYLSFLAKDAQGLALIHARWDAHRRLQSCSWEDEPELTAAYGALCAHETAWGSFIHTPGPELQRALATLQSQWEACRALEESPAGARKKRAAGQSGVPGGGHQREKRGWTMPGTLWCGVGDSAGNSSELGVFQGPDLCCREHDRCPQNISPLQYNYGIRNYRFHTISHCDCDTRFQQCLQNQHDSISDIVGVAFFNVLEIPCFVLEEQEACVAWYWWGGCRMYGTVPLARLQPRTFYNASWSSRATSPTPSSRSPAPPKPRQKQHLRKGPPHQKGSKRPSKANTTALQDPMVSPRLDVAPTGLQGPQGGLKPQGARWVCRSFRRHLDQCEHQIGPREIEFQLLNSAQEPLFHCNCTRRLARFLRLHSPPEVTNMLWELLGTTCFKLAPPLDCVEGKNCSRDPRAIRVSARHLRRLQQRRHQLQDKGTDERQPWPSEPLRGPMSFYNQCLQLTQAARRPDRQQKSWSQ
H9c2 TAG inh = triacylglycerol accumulation inhibition | H9c2 cells, Nile Red lipid (TAG) fluorescence; cells loaded with 200 µM oleic acid | inhibition, % at 12.5 µM | hit rate 0.66% among 230,000;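 active means pattern-corrected inhibition of lipid staining of at least 50% with the nuclear-stain viability signal not falling by more than 50%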;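 further: 0% = DMSO wells and 100% = triacsin C control wells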
hGIII sPLA2 conf = human GIII-sPLA2 inhibition, confirmation | shares compounds with sPLA2-III inh | recombinant hGIII-sPLA2, BODIPY PC-A2 QFRET fluorescence | inhibition, % at 12.2 µM | hit rate 34% among 2,000 | AID 743280;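 active means mean inhibition across triplicates above the hit cutoff set in the earlier primary screen, cut at about 19% in these data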;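 further: 0% = enzyme with DMSO and 100% = DMSO wells lacking enzyme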
BODIPY interf = optically interferes with 535nm fluorescence in sPLA2 counter-screen. shares compounds with sPLA2-III inh. BODIPY FL product fluorescence interference, QFRET. inhibition, % at 12.2 µM. hit rate 8.5% among 2,000;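 active means average inhibition above the solvent-only control mean plus 3 SD, cut at about 6% in these data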;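 further: 0% = DMSO with substrate plus product and 100% = DMSO with substrate alone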
BODIPY interf DR = counter-screen for HGIII-sPLA2 inhibitors: 535nm fluorescence interference, dose response; shares compounds with sPLA2-III inh; BODIPY FL product fluorescence interference, cell-free; IC50, µM; 240 tested, under 10 active;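 active means IC50 at or below 10 µM; inactive means IC50 above 10 µM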
* = called active by the depositor; nt = no result shown. Rows were chosen to be rich in hits. Some 1.3% of all compounds tested hit in one or more screens of this group.

SMILES	Efflux pump inh	MT1-MMP act inh	sPLA2-III inh	H9c2 TAG inh	hGIII sPLA2 conf	BODIPY interf	others
CCOC(=O)C(=O)N/N=C/c1ccc(F)cc1	0	1	-1	4	nt	nt
COc1cc2c3c(c1)C(C)=CC(C)(C)N3C(=O)C2=O	0	3	10	23	nt	nt
O=C(NC1CCCC1)c1cc(-c2ccc(Cl)cc2)on1	0	1	19*	nt	-4	-8
Cc1c(C(=O)NNC(=S)NCc2ccc(Cl)cc2)oc2ccccc12	0	-1	24*	-1	14	16*
C[C@@H](/C=C/C(=O)OC(C)(C)C)Sc1ccc(C(C)(C)C)cc1	nt	nt	7	nt	nt	nt
S=c1[nH]nc(-c2ccc(Cl)cc2)n1-c1ccc2c(c1)OCCO2	0	1	21*	9	32*	1	BODIPY interf DR=>122
CC1CCCN(S(=O)(=O)c2cccc(C(=O)NCCCN3CCCC3=O)c2)C1 (configuration not stated)	nt	1	20*	1	9	-3
CC(C)Oc1ccc(C(=O)Nc2ccc(N(C)C)cc2)cc1	0	0	19*	nt	15	-6
Cc1ccc(NC(=S)c2ccc(N(C)C)cc2)cc1	0	4	25*	nt	16	2
N/C(COc1cc(Cl)cc(Cl)c1)=N\O	0	0	21*	-13	-2	-9
CCCCNC(=S)NNC(=O)c1nn(C)cc1Cl	0	-1	23*	3	27*	-1
CC(C)(C)OC(=O)NCCCCCc1nnc(SCC(N)=O)o1	0	8	-1	-20	nt	nt
O=C(Nc1ccc2c(c1)OCO2)c1csc([C@H]2C[C@H](O)[C@@H](CO)O2)n1	nt	2	4	-6	nt	nt
NC(CCc1ccccc1)c1csc(NC(=O)Nc2cccc(C(F)(F)F)c2)n1 (configuration not stated)	nt	-52	16	131	nt	nt
Cc1ccc(S(=O)(=O)NC(=O)C2(C)CCN2C(=O)Cc2cccs2)cc1 (configuration not stated)	nt	5	16	-2	nt	nt
COC(=O)CC1=C(C(=O)OC)[C@@H](c2ccccc2[N+](=O)[O-])C(C#N)=C(N)O1	0	-1	-8	5	nt	nt
COc1ccc(-n2c(N)c(-c3nc4ccccc4n3C)sc2=S)cc1	0	-1	3	19	nt	nt
CCn1c(-c2nn(-c3ccccc3)ccc2=O)n[nH]c1=S	0	3	24*	10	3	-3
COc1ccc(C(C(=O)NC2CCCC2)N(Cc2cccnc2)C(=O)Cc2cccs2)c(OC)c1 (configuration not stated)	0	-4	17	nt	nt	nt
CCC(C)c1ccc(N(C(=O)c2ccco2)C(C(=O)NC2CCCC2)c2cccnc2)cc1 (configuration not stated)	0	-7	-10	nt	nt	nt
O=C(c1cc(S(=O)(=O)N2CCCCC2)ccc1F)N1CCCCC1	0	-5	nt	nt	nt	nt
CCCCC(=O)NC(c1ccccc1OC)c1ccc2cccnc2c1O (configuration not stated)	0	10	31*	91	28*	-11	BODIPY interf DR=>122
COc1ccc(C)cc1NC(=O)CSc1nnc(-c2ccco2)n1N	0	-2	3	nt	nt	nt
CC1(C)CC(=O)C=C(c2n[nH]nc2C2CCCCC2)C1	nt	3	-9	4	nt	nt
CN(C)CCOc1cc(Cl)cc(Cl)c1	0	3	7	-4	nt	nt
SMILES	Efflux pump inh	MT1-MMP act inh	sPLA2-III inh	H9c2 TAG inh	hGIII sPLA2 conf	BODIPY interf	others
CCCCCCn1cnc2c(c1=O)c1nc3ccccc3nc1n2/N=C/c1ccco1	nt	7	1	nt	nt	nt
O=C(NNc1nc(-c2ccccc2)cs1)c1ccco1	0	12	27*	nt	29*	4	BODIPY interf DR=>122
CC(CCC(=O)Nc1nncs1)C(=O)O (configuration not stated)	0	2	20*	-2	0	3
Cc1cc(C(=O)NNC(=S)NC(=O)/C=C/c2ccccc2Cl)n[nH]1	0	5	26*	nt	42*	-4	BODIPY interf DR=>122
CC(C)(C)C(=O)C[n+]1ccc(C(N)=O)cc1	0	1	26*	nt	0	-3
C=CCNC(=S)N1CCC(C(=O)c2ccc(Cl)cc2)CC1	0	1	9	nt	nt	nt
O=C(Nc1nc(-c2ccccn2)cs1)c1ncc(Cl)c(Cl)c1Cl	0	-3	27*	4	21*	1
COC(=O)c1ccc(CCc2cc(O)c(Br)cc2O)cc1	nt	1	30*	7	9	2
Cc1cccc(-n2cc(-c3ccccc3)[nH]c2=S)c1	0	4	20*	nt	31*	3
CCC1CCCCN1CCCNC(=O)Cn1ncn2nc(-c3ccc(OC)cc3)cc2c1=O (configuration not stated)	1	2	-7	nt	nt	nt
CC(c1ccccc1)n1cc(C(=O)NCCCN2CCCC2)nn1 (configuration not stated)	nt	nt	1	nt	nt	nt
Cc1ccc(N=Nc2ccc3ccccc3c2O)cc1	0	46	20*	nt	30*	8.3*
COc1ccc(Cn2cc(CN3[C@@H](CC(C)C)COc4cccc(F)c4S3(=O)=O)nn2)cc1	nt	nt	-3	nt	nt	nt
COc1ccc(NC(=O)CSc2ccc(-c3ccccn3)nn2)cc1OC	0	5	19*	nt	-1	-27
O=C(C1CC1)N1CCc2cc(Br)cc(S(=O)(=O)NCc3ccccn3)c21	0	-1	3	-11	nt	nt
CC1=C(C(=O)Nc2ccccc2)C2(CCCCC2)C(C#N)=C(SCC(N)=O)N1	0	3	-7	4	nt	nt
CN(C)c1ccc(Cl)cc1N	0	nt	3	5	nt	nt
CCCCCCCCNC(=S)NCCN1CCCCC1	nt	3	23*	-2	21*	-16
CCOc1ccc(-n2c(N)c(-c3nc4ccccc4[nH]3)sc2=S)cc1	0	7	20*	13	33*	2	BODIPY interf DR=>122
Cc1ccc(NC(=S)NC2CCCC2)c(C)c1	0	2	19*	-16	17	-2
CN1c2ccccc2Sc2cc(N)ccc21	0	2	21*	nt	36*	11*
Cc1ccc2nc(SCCC(=O)O)cc(C)c2c1	0	7	2	nt	nt	nt
CCc1ccc(OC(=O)c2cccnc2)cc1	0	1	-3	nt	nt	nt
CC(=O)NC(c1ccc2ccccc2c1)c1ccc2cccnc2c1O (configuration not stated)	0	14	15	nt	nt	nt
CCn1ncc(Cl)c1C(=O)NC(C)c1ccccc1 (configuration not stated)	0	-7	21*	nt	0	-6
O=C(O)C1CSC2c3ccccc3C(=O)N12 (configuration not stated)	0	0	20*	nt	3	-5
COc1ccc(NC(=O)C(=O)N/N=C/c2cccnc2)c(OC)c1	0	3	20*	nt	4	-7

Screening data deposited in PubChem by several laboratories.
